ChEMBL document CHEMBL4406806, “Design, Synthesis, and Characterization of Ogerin-Based Positive Allosteric Modulators for G Protein-Coupled Receptor 68 (GPR68)” (J Med Chem, 2019)
Active and inactive are the calls of the source. The rule behind the calls is not given here.

Key:
[1] = biological target: G-prodeshotein coupled receptor 4 (Homo sapiens) (UniProt P46093); assay: (§1) Positive allosteric modulation of human GPR4 expressed in HEK293T cells co-expressing Gs assessed as stimulation of proton-mediated cAMP production in HBSS buffer containing pH 6.8 to 8.2 HEPES/pH 8.3 to 8.6 TAPS measured after 20 to 30 mins in presence of PDE inhibitor Ro 20-1724 by luciferase-glo reporter gene assay; type: functional, cell-based
G-prodeshotein coupled receptor 4 (Homo sapiens), sequence (P46093 whole entry, looked up): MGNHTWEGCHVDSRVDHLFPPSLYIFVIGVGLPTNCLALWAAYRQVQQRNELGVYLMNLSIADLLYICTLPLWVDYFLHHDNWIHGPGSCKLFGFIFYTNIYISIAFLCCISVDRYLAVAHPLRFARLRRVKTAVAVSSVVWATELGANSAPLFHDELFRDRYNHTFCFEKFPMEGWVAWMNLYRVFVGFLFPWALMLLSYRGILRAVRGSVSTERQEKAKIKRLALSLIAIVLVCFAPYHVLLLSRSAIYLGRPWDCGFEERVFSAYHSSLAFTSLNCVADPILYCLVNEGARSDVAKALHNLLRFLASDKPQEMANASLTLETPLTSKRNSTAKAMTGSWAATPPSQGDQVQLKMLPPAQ
Outline: (§2)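 Transient co-transfection of HEK293T with receptor and GloSensor plasmids using PEI, overnight, then replated in DMEM + 1% dFBS for 6–24 h. Luciferin 3.5 mM loaded for 1 h at 37 °C in HBSS/20 mM TAPS, pH 8.40. Proton series: Ca/Mg-free HBSS with MES (pH 5.60–6.70), HEPES (6.80–8.20) or TAPS (8.30–8.60), plus 10 μM Ro 20-1724. BSA 1 mg/mL added where solubility required. Luminescence read at 20–30 min. At least six 16-point proton curves across modulator concentrations, quadruplicate, ≥3 independent assays.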

[2] = biological target: G-protein coupled receptor 68 (Homo sapiens) (UniProt Q15743); assay: as §1, with “GPR68” for “GPR4”, “production by measuring efficacy cooperativity” for “production”; type: functional, cell-based; outline: as §2
G-protein coupled receptor 68 (Homo sapiens), sequence (Q15743 whole entry): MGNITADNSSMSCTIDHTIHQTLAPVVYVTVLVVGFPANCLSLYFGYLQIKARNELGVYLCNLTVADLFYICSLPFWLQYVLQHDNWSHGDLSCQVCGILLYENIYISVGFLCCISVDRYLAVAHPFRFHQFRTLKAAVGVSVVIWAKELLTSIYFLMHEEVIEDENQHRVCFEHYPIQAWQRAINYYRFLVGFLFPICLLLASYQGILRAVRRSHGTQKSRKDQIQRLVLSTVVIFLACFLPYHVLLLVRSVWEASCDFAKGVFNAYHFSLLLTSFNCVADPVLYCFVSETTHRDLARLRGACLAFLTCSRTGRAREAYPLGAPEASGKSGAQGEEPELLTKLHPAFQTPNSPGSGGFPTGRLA

[3] = biological target: G-protein coupled receptor 68 (Homo sapiens) (UniProt Q15743); assay: as §1, with “GPR68” for “GPR4”, “production by measuring allosteric affinity cooperativity” for “production”; type: functional, cell-based; outline: as §2
[4] = biological target: G-protein coupled receptor 68 (Homo sapiens) (UniProt Q15743); assay: as §1, with “GPR68” for “GPR4”; type: functional, cell-based; outline: as §2
[5] = biological target: G-protein coupled receptor 65 (Homo sapiens) (UniProt Q8IYL9); assay: as §1, with “GPR65” for “GPR4”; type: functional, cell-based; outline: as §2
G-protein coupled receptor 65 (Homo sapiens), sequence (Q8IYL9 whole entry): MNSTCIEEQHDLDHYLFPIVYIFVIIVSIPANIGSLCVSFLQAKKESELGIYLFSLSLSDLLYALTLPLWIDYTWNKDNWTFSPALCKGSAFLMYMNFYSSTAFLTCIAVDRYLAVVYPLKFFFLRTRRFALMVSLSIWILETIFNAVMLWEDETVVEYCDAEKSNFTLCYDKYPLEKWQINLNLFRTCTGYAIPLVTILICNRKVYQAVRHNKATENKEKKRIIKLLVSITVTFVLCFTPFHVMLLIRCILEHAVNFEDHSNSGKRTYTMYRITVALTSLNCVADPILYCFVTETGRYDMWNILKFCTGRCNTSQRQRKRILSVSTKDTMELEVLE

[6] = biological target: G-protein coupled receptor 68 (Homo sapiens) (UniProt Q15743); assay: as §1, with “GPR68” for “GPR4”, “production by measuring allosteric binding affinity” for “production”; type: functional, cell-based; outline: as §2
[7] = biological target: G-protein coupled receptor 68 (Homo sapiens) (UniProt Q15743); assay: as §1, with “GPR68” for “GPR4”, “production by measuring allosteric index” for “production”; type: functional, cell-based; outline: as §2
[8] = biological target: G-protein coupled receptor 68 (Mus musculus) (UniProt Q8BFQ3); assay: as §1, with “mouse GPR68” for “human GPR4”, “production by measuring allosteric affinity cooperativity” for “production”; type: functional, cell-based
G-protein coupled receptor 68 (Mus musculus), sequence (Q8BFQ3 whole entry): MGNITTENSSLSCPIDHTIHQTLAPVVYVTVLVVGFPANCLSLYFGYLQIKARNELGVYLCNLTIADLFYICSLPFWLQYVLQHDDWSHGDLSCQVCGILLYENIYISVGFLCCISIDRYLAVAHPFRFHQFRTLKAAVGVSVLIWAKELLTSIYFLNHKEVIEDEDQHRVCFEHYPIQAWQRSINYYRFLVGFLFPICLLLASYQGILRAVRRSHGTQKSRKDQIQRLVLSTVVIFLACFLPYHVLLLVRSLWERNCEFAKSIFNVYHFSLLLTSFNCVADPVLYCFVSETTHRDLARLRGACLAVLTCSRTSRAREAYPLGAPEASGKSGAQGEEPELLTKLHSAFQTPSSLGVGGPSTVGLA
Outline: (§3)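 α, β and KB obtained by fitting proton responses with and without modulator to the standard allosteric operational model. Overall index is log(αβ/KB). Values are mean ± SEM from ≥3 independent assays, each run in triplicate or quadruplicate.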

[9] = biological target: G-protein coupled receptor 68 (Mus musculus) (UniProt Q8BFQ3); assay: as §1, with “mouse GPR68” for “human GPR4”, “production by measuring allosteric index” for “production”; type: functional, cell-based; outline: as §3
[10] = biological target: G-protein coupled receptor 68 (Mus musculus) (UniProt Q8BFQ3); assay: as §1, with “mouse GPR68” for “human GPR4”, “production by measuring efficacy cooperativity” for “production”; type: functional, cell-based; outline: as §3
[11] = biological target: T1, Atypical chemokine receptor 3 (Homo sapiens, UniProt P25106); assay: Agonist activity at human ACKR3 expressed in HTLA cells assessed as stimulation of beta-arrestin recruitment incubated for 16 to 20 hrs by bright-glo luminescence assay; type: cell-based
T1 sequence (P25106 whole entry): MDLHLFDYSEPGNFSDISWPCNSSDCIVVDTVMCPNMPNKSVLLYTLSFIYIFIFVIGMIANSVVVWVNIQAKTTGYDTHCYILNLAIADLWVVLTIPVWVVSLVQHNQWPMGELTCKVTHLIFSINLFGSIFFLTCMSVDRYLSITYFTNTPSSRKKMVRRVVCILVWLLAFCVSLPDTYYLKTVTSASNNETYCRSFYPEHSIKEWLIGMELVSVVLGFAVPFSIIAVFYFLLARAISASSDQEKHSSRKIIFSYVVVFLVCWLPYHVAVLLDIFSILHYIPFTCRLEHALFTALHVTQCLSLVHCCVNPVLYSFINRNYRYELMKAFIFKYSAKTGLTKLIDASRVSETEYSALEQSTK
Outline: (§4)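 Tango arrestin assay in HTLA cells transfected with receptor DNA overnight in DMEM + 10% FBS, then replated on poly-L-Lys in DMEM + 1% dFBS. Drugs added 6 h later and incubated overnight (16–20 h). Medium removed, Bright-Glo added, luminescence counted.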

[12] = biological target: T2, 5-hydroxytryptamine receptor 2B (Homo sapiens, UniProt P41595); assay: Displacement of [3H]LSD from recombinant human 5HT2B stably expressed in HEK cell membranes incubated for 90 mins under dark condition by microbeta scintillation counting analysis
T2 sequence (P41595 whole entry): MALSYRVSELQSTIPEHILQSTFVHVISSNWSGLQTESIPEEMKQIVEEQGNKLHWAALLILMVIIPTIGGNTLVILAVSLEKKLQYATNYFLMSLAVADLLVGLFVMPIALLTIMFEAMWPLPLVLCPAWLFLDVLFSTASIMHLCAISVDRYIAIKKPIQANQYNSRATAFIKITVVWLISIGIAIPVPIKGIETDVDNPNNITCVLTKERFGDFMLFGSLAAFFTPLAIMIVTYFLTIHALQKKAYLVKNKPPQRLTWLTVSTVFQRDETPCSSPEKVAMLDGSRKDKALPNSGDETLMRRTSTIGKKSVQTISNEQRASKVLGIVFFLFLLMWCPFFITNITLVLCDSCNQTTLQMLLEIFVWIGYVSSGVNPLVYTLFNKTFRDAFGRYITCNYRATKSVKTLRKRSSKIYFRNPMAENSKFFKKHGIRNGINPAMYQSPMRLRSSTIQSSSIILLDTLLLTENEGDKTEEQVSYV

[13] = biological target: T2, 5-hydroxytryptamine receptor 2B; assay: Agonist activity at human 5HT2B receptor expressed in Flp-In-HEK cells co-expressing Gq assessed as stimulation of calcium mobilization measured for 2 mins by fluo-4 calcium dye-based FLIPR assay; type: functional, cell-based
Outline: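 HEK293 cells stably expressing 5-HT2B, seeded overnight (16–20 h) on poly-L-Lys in DMEM + 1% dFBS. Fluo-4 Direct dye loaded for 1 h at 37 °C in HBSS/20 mM HEPES/2.5 mM probenecid, pH 7.40. Drug diluted in buffer with 1 mg/mL BSA and 0.1 mg/mL ascorbic acid. Fluorescence read for 2 min; peak fold of basal within the first minute.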

[14] = biological target: T1, Atypical chemokine receptor 3; assay: Agonist activity at human ACKR3 expressed in HTLA cells assessed as stimulation of beta-arrestin recruitment at 1 uM incubated for 16 to 20 hrs by bright-glo luminescence assay; type: cell-based
[15] = biological target: G-protein coupled receptor 65 (Homo sapiens) (UniProt Q8IYL9); assay: as §1, with “GPR65” for “GPR4”, “production at higher concentration” for “production”; type: functional, cell-based; outline: as §2
[16] = biological target: G-prodeshotein coupled receptor 4 (Homo sapiens) (UniProt P46093); assay: as §1, with “production at higher concentration” for “production”; type: functional, cell-based; outline: as §2
[17] = biological target: T2, 5-hydroxytryptamine receptor 2B; assay: Antagonist activity at human 5HT2B receptor expressed in Flp-In-HEK cells co-expressing Gq assessed as inhibition of 5HT-induced stimulation of calcium mobilization preincubated for 10 mins followed by 5HT addition by fluo-4 calcium dye-based FLIPR assay; type: functional, cell-based
[18] = biological target: T3, Melatonin receptor type 1A (Homo sapiens, UniProt P48039); assay: Agonist activity at human MT1 receptor expressed in HTLA cells assessed as stimulation of beta-arrestin recruitment at 1 uM incubated for 16 to 20 hrs by bright-glo luminescence assay; type: cell-based
T3 sequence (P48039 whole entry): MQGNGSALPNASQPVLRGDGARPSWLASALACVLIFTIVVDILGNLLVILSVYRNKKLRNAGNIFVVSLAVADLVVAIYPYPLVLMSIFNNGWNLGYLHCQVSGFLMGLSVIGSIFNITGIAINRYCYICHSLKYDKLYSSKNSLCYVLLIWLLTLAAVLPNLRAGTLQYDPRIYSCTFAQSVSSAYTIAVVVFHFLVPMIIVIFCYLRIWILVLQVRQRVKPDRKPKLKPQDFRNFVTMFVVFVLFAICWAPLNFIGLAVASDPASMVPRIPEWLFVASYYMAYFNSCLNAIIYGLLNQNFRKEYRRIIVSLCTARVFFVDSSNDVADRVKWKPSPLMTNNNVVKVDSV

[19] = Toxicity in Swiss albino mouse assessed as effect on clinical parameter at 25 mg/kg, ip administered as single dose; type: organism-based; conditions: in vivo
[20] = Drug uptake in Swiss albino mouse brain at 25 mg/kg, ip administered as single dose measured after 0.5 hrs; type: ADME, organism-based; conditions: read-out: Drug uptake
[21] = biological target: T3, Melatonin receptor type 1A; assay: Agonist activity at human MT1 receptor expressed in HTLA cells assessed as stimulation of beta-arrestin recruitment incubated for 16 to 20 hrs by bright-glo luminescence assay; type: cell-based; outline: as §4
[22] = Drug uptake in Swiss albino mouse brain at 25 mg/kg, ip administered as single dose measured up to 2 hrs; type: ADME, organism-based; conditions: in vivo
[23] = biological target: T4, Melatonin receptor type 1B (Homo sapiens, UniProt P49286); assay: Agonist activity at human MT2 receptor expressed in HTLA cells assessed as stimulation of beta-arrestin recruitment incubated for 16 to 20 hrs by bright-glo luminescence assay; type: cell-based; outline: as §4
T4 sequence (P49286 whole entry): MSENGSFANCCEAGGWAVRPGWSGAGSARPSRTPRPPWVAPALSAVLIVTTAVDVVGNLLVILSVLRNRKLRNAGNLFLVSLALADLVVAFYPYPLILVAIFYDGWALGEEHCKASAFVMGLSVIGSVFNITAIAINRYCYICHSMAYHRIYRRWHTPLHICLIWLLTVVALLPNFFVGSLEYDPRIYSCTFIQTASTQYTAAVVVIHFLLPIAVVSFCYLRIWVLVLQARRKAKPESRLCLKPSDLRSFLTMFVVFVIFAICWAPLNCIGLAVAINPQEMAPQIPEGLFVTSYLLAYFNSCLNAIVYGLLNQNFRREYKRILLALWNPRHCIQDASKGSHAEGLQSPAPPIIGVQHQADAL

[24] = biological target: T5, Melatonin receptor type 1B (Homo sapiens) (UniProt P49286); assay: Agonist activity at human MT2 receptor expressed in HTLA cells assessed as stimulation of beta-arrestin recruitment incubated for 16 to 20 hrs by bright-glo luminescence assay relative to control; type: cell-based; outline: as §4
T5 sequence (whole entry): T4 sequence (P49286 whole entry)

[25] = Drug uptake in Swiss albino mouse plasma at 25 mg/kg, ip administered as single dose measured up to 2 hrs; type: ADME, organism-based; conditions: in vivo
[26] = Drug uptake in Swiss albino mouse plasma at 25 mg/kg, ip administered as single dose measured after 0.5 hrs; type: ADME, organism-based
[27] = biological target: T5, Melatonin receptor type 1B (Homo sapiens); assay: Agonist activity at human MT2 receptor expressed in HTLA cells assessed as stimulation of beta-arrestin recruitment at 1 uM incubated for 16 to 20 hrs by bright-glo luminescence assay; type: cell-based
[28] = biological target: T6, Adenosine receptor A2a (Homo sapiens, UniProt P29274); assay: Inverse agonist activity at recombinant human A2A receptor expressed in HEK293T cells co-expressing Gs assessed as decrease in cAMP accumulation measured after 15 mins by Glosensor chemiluminescence assay; type: functional, cell-based
T6 sequence (P29274 whole entry): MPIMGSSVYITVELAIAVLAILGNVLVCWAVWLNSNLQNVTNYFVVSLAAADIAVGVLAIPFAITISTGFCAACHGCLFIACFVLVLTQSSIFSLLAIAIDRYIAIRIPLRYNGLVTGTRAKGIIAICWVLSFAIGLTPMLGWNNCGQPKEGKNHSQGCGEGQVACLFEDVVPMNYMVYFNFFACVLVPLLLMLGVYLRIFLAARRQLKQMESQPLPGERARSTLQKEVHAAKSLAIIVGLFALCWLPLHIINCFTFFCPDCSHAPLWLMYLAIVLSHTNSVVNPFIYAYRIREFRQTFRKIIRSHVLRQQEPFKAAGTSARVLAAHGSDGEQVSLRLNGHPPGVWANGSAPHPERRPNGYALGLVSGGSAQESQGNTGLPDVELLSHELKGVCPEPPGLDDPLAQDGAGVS

[29] = biological target: T6, Adenosine receptor A2a; assay: Displacement of [3H]ZM241385 from recombinant human A2A receptor incubated for 90 mins under dark condition by microbeta scintillation method
[30] = biological target: T6, Adenosine receptor A2a; assay: Agonist activity at recombinant human A2A receptor expressed in HEK293T cells co-expressing Gs assessed as stimulation of cAMP accumulation measured after 15 mins by Glosensor chemiluminescence assay; type: functional, cell-based
[31] = biological target: T6, Adenosine receptor A2a; assay: Antagonist activity at recombinant human A2A receptor expressed in HEK293T cells co-expressing Gs assessed as inhibition of NECA-stimulated cAMP accumulation preincubated for 15 mins followed by NECA addition and measured after 15 mins by Glosensor chemiluminescence assay; type: functional, cell-based

Structure (SMILES): CC(=O)c1cccc(-c2nc(N)nc(NCc3ccccc3)n2)c1
- Activity [1]: inactive
- log(activity) [2]: inactive
- log(activity) [3]: inactive
- Activity [4]: inactive
- Activity [5]: inactive
- pKb [6]: inactive
- Activity_index [7]: inactive

Structure (SMILES): Nc1nc(NCc2ccccc2)nc(-c2ccccc2CO)n1
- log(activity) [8]: 0.8
- log(activity) [2]: 0.36
- Activity index [9]: 4.97
- log(activity) [3]: 0.6
- Activity [4]: Dose-dependent effect
- log(activity) [10]: 0.04
- Activity index [7]: 5.31

Structure (SMILES): Nc1nc(NCCc2ccccc2)nc(-c2cc(Cl)ccc2CO)n1
- EC50 [11]: 1700 nM
- Ki ([12]; read-out: Ki): 209 nM
- Ki ([12]; read-out: pKi (converted)): 100 to 316 nM
- Activity [13]: inactive
- log(activity) [8]: 1.06
- log(activity) [2]: 0.03
- Activity index [9]: 5.92
- log(activity) [3]: 1.09
- Activity [14]: Active
- Activity [15]: inactive
- Activity [16]: inactive
- log(activity) [10]: 0.13
- Ki [17]: 678 nM
- Activity index [7]: 6.26

Structure (SMILES): Nc1nc(NCCCc2ccccc2)nc(-c2cc(Cl)ccc2CO)n1
- EC50 [11]: 690 nM
- Ki ([12]; read-out: Ki): 295 nM
- Ki ([12]; read-out: pKi (converted)): 100 to 316 nM
- Activity [13]: inactive
- log(activity) [8]: 0.99
- log(activity) [2]: 0.01
- Activity index [9]: 5.98
- log(activity) [3]: 1.03
- Activity [14]: Active
- Activity [15]: inactive
- Activity [16]: inactive
- log(activity) [10]: 0.13
- Ki [17]: 212 nM
- Activity index [7]: 6.38

Structure (SMILES): Nc1nc(NCc2ccccc2)nc(-c2cccc(CO)c2)n1
- Activity [1]: inactive
- log(activity) [2]: inactive
- log(activity) [3]: inactive
- Activity [4]: inactive
- Activity [5]: inactive
- pKb [6]: inactive
- Activity_index [7]: inactive

Structure (SMILES): Nc1nc(NCc2ccc(Oc3ccccc3)cc2)nc(-c2c(F)cccc2CO)n1
- Activity [18]: Active
- Ki ([12]; read-out: Ki): 219 nM
- Ki ([12]; read-out: pKi (converted)): 100 to 316 nM
- Activity [13]: inactive
- Activity [19]: Non-Toxic
- log(activity) [8]: 1.26
- log(activity) [2]: 0.06
- Activity index [9]: 6.46
- log(activity) [3]: 0.9
- concentration at 0.5 h [20]: > 10 µM
- EC50 [21]: 320 nM
- Kd [21]: 5900 nM
- Activity [15]: inactive
- Drug uptake [22]: Active
- EC50 [23]: 540 nM
- Kd [23]: 1100 nM
- Activity [16]: inactive
- Activity [4]: Dose-dependent effect
- Emax [24]: 24%
- Drug uptake [25]: Active
- log(activity) [10]: 0.09
- Ki [17]: 310 nM
- concentration at 0.5 h [26]: > 10 µM
- Activity [27]: Active
- Activity index [7]: 6.83

Structure (SMILES): Nc1nc(NCCCCc2ccccc2)nc(-c2ccccc2CO)n1
- log(activity) [8]: 0.91
- log(activity) [2]: 0.21
- Activity index [9]: 5.89
- log(activity) [3]: 0.62
- log(activity) [10]: 0.08
- Activity index [7]: 6.35

Structure (SMILES): Nc1nc(NCc2ccc(Cl)cc2)nc(-c2ccccc2CO)n1
- IC50 [28]: 1700 nM
- log(activity) [8]: 1.41
- log(activity) [2]: 0.41
- Activity index [9]: 5.68
- log(activity) [3]: 0.49
- Activity [14]: inactive
- Activity [15]: inactive
- Ki [29]: 300 nM
- Activity [16]: inactive
- log(activity) [10]: -0.02
- Activity [30]: inactive
- Ki [31]: 6700 nM
- Activity index [7]: 6.11

Structure (SMILES): CN(C)c1nc(NCc2ccccc2)nc(-c2ccccc2CO)n1
- Activity [1]: inactive
- log(activity) [2]: inactive
- log(activity) [3]: inactive
- Activity [4]: inactive
- Activity [5]: inactive
- pKb [6]: inactive
- Activity_index [7]: inactive
